# Source: publication PMC3418399 (Molecular microbiology, 2012)
# Entries after “also recorded” stand apart in the source; their conditions may differ. Where two headings read alike, the source gives them in different places. Non-standard residues stand in square brackets, D forms with d.
# Legend:
# [1] = tested on: human red blood cells; assay: Hemolysis; format: cell-based; conditions: for lysis of red blood cells: ≤100 μM
# [2] = tested on: human epithelial (HEp2) cells; assay: Toxicity for cultured human epithelial cells; format: cell-based
# [3] = tested on: AD/CDR1 (Wild type CaCdr1p; AD/CaCDR1B); assay: Agarose diffusion FLC chemosensitization assay; format: cell-based, Saccharomyces cerevisiae; conditions: for chemosensitization of cells overexpressing CaCdr1p to FLC: ~6 nmole/disk, FLC 40 μg ml^−1
# [4] = molecular target: T1, CaCdr1p-mediated rhodamine 6G efflux in AD/CaCDR1 cells (Candida albicans, UniProt P43071); assay: Glucose-dependent rhodamine 6G efflux in whole cells; format: cell-based
# T1 sequence (P43071 whole entry): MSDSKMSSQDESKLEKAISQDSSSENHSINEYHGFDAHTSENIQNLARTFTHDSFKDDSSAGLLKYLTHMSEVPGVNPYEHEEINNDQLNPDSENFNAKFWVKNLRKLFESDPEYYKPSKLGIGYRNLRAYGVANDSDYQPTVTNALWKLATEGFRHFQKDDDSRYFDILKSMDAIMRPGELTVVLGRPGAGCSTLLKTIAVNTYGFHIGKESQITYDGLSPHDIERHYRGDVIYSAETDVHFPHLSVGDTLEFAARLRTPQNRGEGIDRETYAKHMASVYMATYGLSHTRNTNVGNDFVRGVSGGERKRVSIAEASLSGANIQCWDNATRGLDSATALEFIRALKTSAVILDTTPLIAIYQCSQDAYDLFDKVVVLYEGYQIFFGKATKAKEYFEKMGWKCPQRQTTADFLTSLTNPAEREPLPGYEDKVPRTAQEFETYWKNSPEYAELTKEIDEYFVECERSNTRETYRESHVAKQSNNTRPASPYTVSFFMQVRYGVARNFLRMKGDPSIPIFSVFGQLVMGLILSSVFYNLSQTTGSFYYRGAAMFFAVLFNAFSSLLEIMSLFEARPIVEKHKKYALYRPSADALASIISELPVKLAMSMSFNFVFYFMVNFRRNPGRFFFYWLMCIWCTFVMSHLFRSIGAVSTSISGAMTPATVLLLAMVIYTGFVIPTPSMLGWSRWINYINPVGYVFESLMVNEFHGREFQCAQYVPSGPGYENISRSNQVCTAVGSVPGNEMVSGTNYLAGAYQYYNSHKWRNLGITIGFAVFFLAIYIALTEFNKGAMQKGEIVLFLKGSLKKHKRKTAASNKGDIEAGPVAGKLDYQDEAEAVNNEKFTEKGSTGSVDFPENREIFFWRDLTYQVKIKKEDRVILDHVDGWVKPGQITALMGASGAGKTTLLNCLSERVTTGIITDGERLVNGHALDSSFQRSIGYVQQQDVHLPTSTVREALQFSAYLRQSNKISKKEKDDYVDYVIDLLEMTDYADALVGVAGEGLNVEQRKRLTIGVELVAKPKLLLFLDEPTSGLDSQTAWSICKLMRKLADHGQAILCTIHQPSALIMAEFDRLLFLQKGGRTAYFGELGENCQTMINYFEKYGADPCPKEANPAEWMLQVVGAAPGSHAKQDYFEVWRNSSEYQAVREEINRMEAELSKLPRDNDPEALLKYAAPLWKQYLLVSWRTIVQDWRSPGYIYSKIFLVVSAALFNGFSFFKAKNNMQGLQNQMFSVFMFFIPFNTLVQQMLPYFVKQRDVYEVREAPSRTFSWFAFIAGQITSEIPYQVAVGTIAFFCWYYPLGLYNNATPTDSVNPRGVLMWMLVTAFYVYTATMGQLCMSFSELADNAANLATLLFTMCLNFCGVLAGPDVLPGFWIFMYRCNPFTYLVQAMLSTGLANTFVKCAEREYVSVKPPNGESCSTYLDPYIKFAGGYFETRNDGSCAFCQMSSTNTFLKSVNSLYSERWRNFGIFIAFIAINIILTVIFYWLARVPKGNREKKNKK
# [5] = molecular target: T2, Pma1p ATPase (Saccharomyces cerevisiae, UniProt P05030); assay: Pma1p ATPase assay; format: biochemical; conditions: read-out: IC50 Pma1p ATPase; pH 7.0, 10 μM oligomycin
# T2 sequence (P05030 1-918): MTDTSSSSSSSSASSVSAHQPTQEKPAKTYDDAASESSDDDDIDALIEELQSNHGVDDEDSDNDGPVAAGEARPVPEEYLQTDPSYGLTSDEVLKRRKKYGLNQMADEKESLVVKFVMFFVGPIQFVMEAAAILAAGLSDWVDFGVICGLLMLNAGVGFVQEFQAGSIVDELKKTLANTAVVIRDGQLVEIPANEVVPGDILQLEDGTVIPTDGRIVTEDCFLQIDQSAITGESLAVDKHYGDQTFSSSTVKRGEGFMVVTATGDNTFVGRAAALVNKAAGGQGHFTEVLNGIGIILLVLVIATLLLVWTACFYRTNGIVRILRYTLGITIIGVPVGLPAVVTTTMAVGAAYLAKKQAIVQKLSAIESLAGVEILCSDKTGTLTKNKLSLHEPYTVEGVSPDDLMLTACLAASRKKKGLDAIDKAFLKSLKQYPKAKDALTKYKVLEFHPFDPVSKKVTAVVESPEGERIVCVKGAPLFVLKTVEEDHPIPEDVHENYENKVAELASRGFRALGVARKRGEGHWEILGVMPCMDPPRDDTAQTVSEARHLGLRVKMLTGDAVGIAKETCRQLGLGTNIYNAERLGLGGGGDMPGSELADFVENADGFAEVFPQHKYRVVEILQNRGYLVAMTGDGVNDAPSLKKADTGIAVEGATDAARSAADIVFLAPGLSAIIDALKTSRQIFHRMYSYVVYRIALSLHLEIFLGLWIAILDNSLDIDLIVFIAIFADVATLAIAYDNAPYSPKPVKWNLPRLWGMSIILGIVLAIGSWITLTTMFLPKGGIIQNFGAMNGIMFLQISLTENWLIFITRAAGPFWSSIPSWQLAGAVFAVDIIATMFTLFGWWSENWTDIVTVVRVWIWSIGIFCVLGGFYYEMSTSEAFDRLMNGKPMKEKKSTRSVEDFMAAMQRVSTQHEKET
# [6] = tested on: TM5 (CaCdr1p V674F); assay: MIC, liquid microdilution; format: cell-based, Saccharomyces cerevisiae; conditions: TM5, V674F; RC21 and rhodamines; CSM pH 7.0, 30°C, 48 h
# [7] = tested on: AD/CDR1 (Wild type CaCdr1p); assay: MIC, liquid microdilution; format: cell-based, Saccharomyces cerevisiae; conditions: AD/CDR1, Wild type; RC21 and rhodamines; CSM pH 7.0, 30°C, 48 h
# [8] = tested on: EL4-1 (CaCdr1p Q1226K); assay: MIC, liquid microdilution; format: cell-based, Saccharomyces cerevisiae; conditions: EL4-1, Q1226K; RC21 and rhodamines; CSM pH 7.0, 30°C, 48 h
# [9] = tested on: EL6 (CaCdr1p Q1445R); assay: MIC, liquid microdilution; format: cell-based, Saccharomyces cerevisiae; conditions: EL6, Q1445R; RC21 and rhodamines; CSM pH 7.0, 30°C, 48 h
# [10] = tested on: EL1/TM2 (CaCdr1p G547R); assay: MIC, liquid microdilution; format: cell-based, Saccharomyces cerevisiae; conditions: EL1/TM2, G547R; RC21 and rhodamines; CSM pH 7.0, 30°C, 48 h
# [11] = molecular target: T1, CaCdr1p-mediated rhodamine 6G efflux in AD/CaCDR1 cells; conditions: 1.25 μM; S. cerevisiae strain overexpressing CaCdr1p; ref Holmes et al., 2008; cited from earlier work
# [12] = tested on: C. albicans MML611; conditions: 0.62 μM; FLC-resistant MML611; ref Holmes et al., 2008; cited from earlier work
# [13] = tested on: C. albicans strain MML33 (deleted of both copies of CDR1); assay: Agarose diffusion / checkerboard FLC chemosensitization; format: cell-based, Candida albicans; conditions: 7.5 nmole RC21
# Summary of the method: (§1)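 Agarose diffusion on C. albicans clinical isolates. Base CSM-ura with FLC at the indicated concentration was solidified with 0.6% agarose. Cells were layered over it in CSM-ura overlay (0.4% agarose plus FLC). Crude, non-HPLC-purified test peptide (7.5 nmole) was dried on a paper disk at 37 °C for 1-2 h and placed on the overlay. Plates were incubated at 30 °C for 48 h, and inhibition-zone diameters were compared with and without FLC.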
# [14] = tested on: AD/pABC3 or AD/CaCDR1 cells; assay: Rhodamine 6G uptake in de-energised cells; format: cell-based, Saccharomyces cerevisiae; conditions: concentrations <20 μM
# Summary of the method: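 Host S. cerevisiae and Cdr1p-expressing cells were harvested at log phase, washed, and suspended in 50 mM HEPES-NaOH pH 7.0. They were de-energised with 5 mM 2-deoxyglucose (30 °C, 30 min), then given 15 μM R6G ± test peptide at OD600 1.0. Samples taken at time intervals were boiled 10 min in SDS/mercaptoethanol/Tris pH 6.8 lysis buffer. Released R6G was quantified fluorimetrically against a standard curve in lysis buffer.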
# [15] = tested on: AD/pABC3 (Control); assay: Agarose diffusion FLC chemosensitization assay; format: cell-based, Saccharomyces cerevisiae; conditions: presence or absence of FLC at 1/4 MIC
# [16] = tested on: C. albicans strain CIA4; assay: Agarose diffusion / checkerboard FLC chemosensitization; format: cell-based, Candida albicans; conditions: FLC-susceptible strain CIA4; 7.5 nmole RC21
# Summary of the method: as §1
# [17] = tested on: S. cerevisiae AD/CaCDR1 variants; assay: Spontaneous variants resistant to FLC chemosensitization; format: cell-based, Saccharomyces cerevisiae
# [18] = tested on: AD/pABC3 (Control); assay: MIC, liquid microdilution; format: cell-based, Saccharomyces cerevisiae; conditions: AD/pABC3, Control; RC21 and rhodamines; CSM pH 7.0, 30°C, 48 h
# [19] = molecular target: Cdr1p ATPase (Candida albicans, UniProt P43071); assay: CaCdr1p ATPase inhibition assay; format: biochemical
# Sequence of Cdr1p ATPase (P43071 whole entry): as the sequence (P43071 whole entry) above
# [20] = tested on: CaCdr2p; conditions: 1.25 μM; strain overexpressing CaCdr2p; ref Holmes et al., 2008; cited from earlier work
# [21] = tested on: EL4-2 (CaCdr1p Q1226R); assay: MIC, liquid microdilution; format: cell-based, Saccharomyces cerevisiae; conditions: EL4-2, Q1226R; RC21 and rhodamines; CSM pH 7.0, 30°C, 48 h
# [22] = tested on: EL3 (CaCdr1p Q714K); assay: MIC, liquid microdilution; format: cell-based, Saccharomyces cerevisiae; conditions: EL3, Q714K; RC21 and rhodamines; CSM pH 7.0, 30°C, 48 h
# [23] = tested on: C. albicans MML610; conditions: 0.62 μM; FLC-susceptible parental strain MML610; ref Holmes et al., 2008; cited from earlier work
compound,measurement,setting,value
C[C@@H]1[C@H](O)[C@@H](C)/C=C/C=C/C=C/C=C/C=C/C=C/C=C/[C@H](O[C@@H]2O[C@H](C)[C@@H](O)[C@H](N)[C@@H]2O)C[C@@H]2O[C@](O)(C[C@@H](O)C[C@@H](O)[C@H](O)CC[C@@H](O)C[C@@H](O)CC(=O)O[C@H]1C)C[C@H](O)[C@H]2C(=O)O [Amphotericin B],concentration causing complete lysis of red blood cells,[1]; human,3 µM
same,concentration rendering human epithelial cells inviable,[2]; human,15 µM
D-NH2-FFKW(Mtr)QRRR-CONH2 [RC21v1],chemosensitization of CaCdr1p-dependent FLC resistance,"[3]; agarose diffusion assays, amount not stated (partly data not shown)",ineffective
same,chemosensitization of cells overexpressing CaCdr1p to FLC,[3]; agarose diffusion,inactive
same,concentration required to obtain a significant effect on R6G efflux,"[4]; effect independent of glucose, non-specific membrane permeabilization",At least 40 μM
D-NH2-FFKWQRRR-CONH2 (H-[dF][dF][dK][dW][dQ][dR][dR][dR]-NH2),IC50,[5],5 µM
"D-NH2-FFKWQRRR-CONH2 + Mtr (H-[dF][dF][dK][dW][dQ][dR][dR][dR]-NH2; also: + Mtr, position not given here) [RC21]",MIC,[6],20 µM
same,MIC,[7],20 µM
same,MIC,[8],20 µM
same,MIC,[9],20 µM
same,MIC,[10],20 µM
same,inhibition of FLC resistance mediated by over-expression in S. cerevisiae of CaCdr1p,"[3]; crude RC21 6 nmole/disk, FLC at 1/4 MIC",inhibited FLC resistance
same,inhibition of glucose-dependent R6G efflux,[11],90%
same,inhibition of glucose-dependent R6G efflux,[12],90%
same,effect on FLC susceptibility,[13],minor effect
same,effect on the rate of uptake of R6G,[14],no significant effect
same,effect on growth of strain AD/pABC3,[15],no effect
same,effect on FLC susceptibility,[16],conferred increased FLC susceptibility
same,Resistance to FLC chemosensitization,"[17]; variant C1, Q1226K, External loop 4",High
same,Resistance to FLC chemosensitization,"[17]; variant C2, G547R, TMD1, TMS2",High
same,Resistance to FLC chemosensitization,"[17]; variant E1, V674F, TMD1, TMS5",Moderate
same,Resistance to FLC chemosensitization,"[17]; variant E2, V674F, TMD1, TMS5",Moderate
same,Resistance to FLC chemosensitization,"[17]; variant F1, Q1226K, External loop 4",High
same,Resistance to FLC chemosensitization,"[17]; variant F2, Q1226K, External loop 4",High
same,Resistance to FLC chemosensitization,"[17]; variant F3, Q714K, External loop 3",High
same,Resistance to FLC chemosensitization,"[17]; variant HE2, Q1226R, External loop 4",High
same,MIC,[18],>20 µM
same,increase in potency against CaCdr1p ATPase activity during deconvolution,[19]; IC50 = 20 → 1.3 μM,16 fold
same,mode of inhibition of CaCdr1p ATPase,[19]; preincubation of membranes with ATP,not a competitive inhibitor
same,effect on glucose-dependent R6G efflux,[20],no effect
same,MIC,[21],20 µM
same,IC50,[5],5 µM
same,lysis of red blood cells,[1],did not lyse; also recorded: did not hemolyse
same,MIC,[22],20 µM
same,inhibition of glucose-dependent R6G efflux,[23],detectably inhibited
RC21v2: HPLC-purified RC21 derivative with a single Mtr group attached to one of its three C-terminal arginine residues (FFKWQRRR),chemosensitization of yeast over-expressing CaCdr1p to FLC,"[3]; ~5.5 nmol per disk, agarose diffusion",chemosensitized
same,chemosensitization of cells overexpressing CaCdr1p to FLC,[3]; agarose diffusion,chemosensitized
same,inhibition of glucose-dependent R6G efflux,"[4]; 1.25 μM, after 5 minutes of preincubation",fully inhibited
same,Resistance to FLC chemosensitization,"[17]; variant R1, Q714K, External loop 3",High
same,Resistance to FLC chemosensitization,"[17]; variant R2, Q1445K, External loop 6",High
same,Resistance to FLC chemosensitization,"[17]; variant R3, Q1226K, External loop 4",High
same,Resistance to FLC chemosensitization,"[17]; variant R4, Q1226K, External loop 4",High
same,IC50,[5],5 µM
same,lysis of red blood cells,[1],did not lyse; also recorded: did not hemolyse
same,effect on growth or viability of a human epithelial cell line,[2]; 100 μM (≤100 μM in Fig. 7 legend),did not affect; also recorded: did not kill
